Where two headings read alike, the source gives them in different places. Values belong to the molecule of their own block, whether it stands above or below them.
Key:
[1] = tested on: H322M; experiment: Cell growth inhibition; type: cell-based; details: Homo sapiens, NCI-H322M, read-out: % growth inhibition, H322M
In short: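 Single-dose screen of non-small cell lung cancer lines (adenocarcinoma, metastatic adenocarcinoma, large cell and squamous carcinoma) with test compound at 10 μM. Read-out is % growth inhibition per cell line. Run as part of the NCI-60 human tumour cell line screen at the National Cancer Institute.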

[2] = tested on: non-small cell lung cancer cell lines; experiment: Cell growth inhibition, panel of nine NSCLC cell lines; type: cell-based, human
In short: (§1)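 GI50 determined per human cancer cell line, grouped by tumour type, with a 3 μM cut-off applied. Per-panel average GI50 and range were calculated. Fold change was taken as the ratio of the average GI50 to that of a reference antitumor ether lipid.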

[3] = tested on: 58 cancer cell lines; experiment: Spectrum of anticancer activity, 58 cancer cell lines; type: cell-based, human; details: 10 μM
In short: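 Spectrum screen over 58 human cancer cell lines covering leukemia, CNS, prostate, breast, lung and other tumour types, run in the NCI-60 screen at the National Cancer Institute. % growth inhibition per line; counts of lines above 50% and above 100% inhibition, plus mean growth inhibition across the 58 lines.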

[4] = tested on: seven colon cancer cell lines; experiment: GI50 evaluation, colon cancer cell lines; type: cell-based, human; details: for GI50: Homo sapiens
In short: as §1

[5] = tested on: six CNS cancer cell lines; experiment: GI50 evaluation, CNS cancer cell lines; type: cell-based, human; details: for GI50: Homo sapiens
In short: as §1

[6] = tested on: ovarian cancer cell lines; experiment: GI50 evaluation, ovarian cancer cell lines; type: cell-based, human; details: for GI50: Homo sapiens
In short: as §1

[7] = tested on: nine melanoma cell lines; experiment: GI50 evaluation, melanoma cell lines; type: cell-based, human; details: for GI50: Homo sapiens
In short: as §1

[8] = tested on: eight renal cancer cells; experiment: GI50 evaluation, renal cancer cells; type: cell-based, human; details: for GI50: Homo sapiens
In short: as §1

[9] = tested on: two prostate cancer cell lines; experiment: GI50 evaluation, prostate cancer cell lines; type: cell-based, human; details: for GI50: Homo sapiens, read-out: calculated average GI50, prostate cancer
In short: as §1

[10] = Selectivity against normal cells, MRC-5; type: cell-based, human; details: human, MRC-5 normal foetal lung fibroblast cells
[11] = tested on: normal human foetal lung fibroblast MRC-5 cell line; experiment: Selectivity against normal cells, MRC-5; type: cell-based; details: lung cancer cells rather than normal lung cells (MRC-5)
[12] = tested on: A549 cells; experiment: Cell cycle distribution analysis; type: cell-based, human; details: 24 h, different concentrations
In short: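 A549 lung cancer cells were treated with several concentrations of test compound, stained with propidium iodide for DNA content, and analysed by flow cytometry. Fractions in G0/G1, S and G2/M phases were quantified.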

[13] = tested on: A549 cells; experiment: Annexin V-FITC/PI double staining analysis; type: cell-based, human; details: 48 h, different concentrations
In short: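 A549 cells were treated with several concentrations of test compound, stained with annexin-V and propidium iodide, and analysed by FACS. Live, early apoptotic, late apoptotic and necrotic populations were quantified as percentages.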

[14] = tested on: phospho-Rb (p-Rb); experiment: Western blot in A549 cells, phospho-Rb; type: cell-based, human; details: 24 h
[15] = tested on: CDK2; experiment: Western blot in A549 cells, CDK2; type: cell-based, human; details: 24 h
[16] = tested on: CDK4; experiment: Western blot in A549 cells, CDK4; type: cell-based, human; details: 24 h
[17] = tested on: CDK6; experiment: Western blot in A549 cells, CDK6; type: cell-based, human; details: 24 h
[18] = tested on: cyclin D1; experiment: Western blot in A549 cells, cyclin D1; type: cell-based, human; details: 24 h
[19] = tested on: CDK1; experiment: Western blot in A549 cells, CDK1; type: cell-based, human; details: western blot (Fig. S1)
[20] = tested on: CDK7; experiment: Western blot in A549 cells, CDK7; type: cell-based, human; details: western blot (Fig. S1)
[21] = tested on: CDK8; experiment: Western blot in A549 cells, CDK8; type: cell-based, human; details: western blot (Fig. S1)
[22] = tested on: PARP; experiment: Western blot in A549 cells, PARP and cleaved PARP; type: cell-based, human; details: 24 h
[23] = tested on: BAX; experiment: Western blot in A549 cells, BAX; type: cell-based, human; details: 24 h
[24] = tested on: caspase 8; experiment: Western blot in A549 cells, caspase 8; type: cell-based, human; details: 24 h
[25] = tested on: four leukemic cancer cells; experiment: GI50 evaluation, leukemic cancer cells; type: cell-based, human; details: from average GI50
In short: as §1

[26] = tested on: five breast cancer cell lines; experiment: GI50 evaluation, breast cancer cell lines; type: cell-based, human; details: for GI50: Homo sapiens, read-out: calculated average GI50, breast cancer
In short: as §1

[27] = tested on: HCT15; experiment: GI50 evaluation, HCT15 colon adenocarcinoma; type: cell-based, human; details: cut-off value of 3 μM
In short: as §1

[28] = tested on: UO31; experiment: GI50 evaluation, UO31 renal cancer; type: cell-based, human; details: cut-off value of 3 μM
In short: as §1

[29] = tested on: ACHN; experiment: GI50 evaluation, ACHN renal cancer; type: cell-based, human; details: cut-off value of 3 μM
In short: as §1

[30] = tested on: HCC2998; experiment: GI50 evaluation, HCC2998 colon cancer; type: cell-based; details: Homo sapiens, HCC 2998, read-out: GI50, HCC2998
In short: as §1

[31] = tested on: COLO205; experiment: GI50 evaluation, COLO205 colon cancer; type: cell-based; details: Homo sapiens, COLO 205, read-out: GI50, COLO205
In short: as §1

[32] = Homo sapiens, read-out: GI50 range, non-small cell lung cancer
[33] = Homo sapiens, read-out: calculated average GI50, non-small cell lung cancer
[34] = read-out: GI50 range, colon cancer
[35] = read-out: calculated average GI50, colon cancer
[36] = read-out: GI50 range, CNS cancer
[37] = read-out: calculated average GI50, CNS cancer
[38] = read-out: GI50 range, ovarian cancer
[39] = read-out: calculated average GI50, ovarian cancer
[40] = read-out: calculated average GI50, melanoma
[41] = read-out: GI50 range, renal cancer
[42] = read-out: calculated average GI50, renal cancer

Structure (SMILES): CCCCCCCCCCCCCCCCCCOc1ccccc1CC(=O)OCC[N+]1(C)CCCC1.[I-] [Compound 9]
GI50 [2, 32]: 1.22 to 8.22 µM | GI50 [2, 33]: 2.67 µM | number of cell lines out of 58 inhibited by more than 50% [3]: 43 | number of cell lines out of 58 inhibited by more than 100% [3]: 3 | GI50 [4, 35]: 2.17 µM | GI50 [5, 36]: 1.26 to 2.83 µM | GI50 [5, 37]: 1.82 µM | GI50 [6, 38]: 1.52 to 18.9 µM | GI50 [6, 39]: 6.3 µM | GI50 ([7]; read-out: GI50 range, melanoma): 1.63 to 2.82 µM | GI50 [7, 40]: 2.07 µM | GI50 relative to cut-off, HCT15 [27]: outside the applied cut-off window | GI50 relative to cut-off, UO31 [28]: more than the applied cut-off value | GI50 relative to cut-off, ACHN [29]: more than the applied cut-off value

Structure (SMILES): CCCCCCCCCCCCCCCCCCOCC(COP(=O)([O-])OCC[N+](C)(C)C)OC (centres unmarked) [edelfosine, reference compound]
GI50 [2, 32]: 7.05 to 46.8 µM | GI50 [2, 33]: 25.2 µM | GI50 [4, 34]: 2.38 to 14.7 µM | GI50 [4, 35]: 7.8 µM | GI50 [5, 36]: 8.75 to 58.5 µM | GI50 [5, 37]: 21.4 µM | GI50 [6, 38]: 6.67 to 42.3 µM | GI50 [6, 39]: 25.2 µM | GI50 ([7]; read-out: GI50 range, melanoma): 15.4 to 98.4 µM | GI50 [7, 40]: 38.7 µM | GI50 [8, 41]: 12.1 to 72.8 µM | GI50 [8, 42]: 25 µM | GI50 [9]: > 53.6 µM | GI50 [26]: > 67.2 µM | GI50 [30]: 2.38 µM | GI50 [31]: 2.65 µM

Further lines, with some results ahead:

GI50 [2, 32]: 1.25 to 2.17 µM | GI50 [2, 33]: 1.62 µM | GI50 [4, 34]: 1.59 to 2.96 µM | GI50 [4, 35]: 1.91 µM | GI50 [5, 36]: 1.23 to 2.03 µM | GI50 [5, 37]: 1.59 µM | GI50 [6, 38]: 0.65 to 9.84 µM | GI50 [6, 39]: 2.64 µM | GI50 ([7]; read-out: GI50 range, melanoma): 1.57 to 2.34 µM | GI50 [7, 40]: 1.73 µM | GI50 [8, 41]: 0.49 to 1.75 µM | GI50 [8, 42]: 1.35 µM | GI50 [9]: 1.6 µM | GI50 [10]: 16.7 µM
Structure (SMILES): CCCCCCCCCCCCCCCCCCOc1ccccc1CC(=O)OCC[N+](C)(C)C.[I-] [Compound 6]
inhibition at 10 µM [1]: 33.5% | inhibition at 10 µM ([2]; Homo sapiens, read-out: % growth inhibition (range) against H460, A549, HOP62, HOP92, and H522 cell lines, 10 µM): 88.5 to 114% | average fold increase compared to the potency of edelfosine, NSCLC ([2]; from average GI50): 15.5 fold | number of cell lines out of 58 inhibited by more than 50% [3]: 50 | number of cell lines out of 58 inhibited by more than 100% [3]: 9 | average fold increase compared to the potency of edelfosine, colon cancer ([4]; from average GI50): 4 fold | fold increase compared to the potency of edelfosine, ovarian cancer ([6]; from average GI50): 9.5 fold | average fold increase compared to the potency of edelfosine, renal cancer ([8]; from average GI50): 18.5 fold | fold increase compared to the potency of edelfosine, prostate cancer ([9]; from average GI50): 33.5 fold | selectivity index, average [11]: 10.31 | selectivity index, range [11]: 7.70–13.36 | counts of cells in G0/G1 phase [12]: increased dose-dependently | counts of cells in the S and G2/M phases [12]: decreased in a dose-dependent pattern | apoptosis induction (early apoptosis population) [13]: increase in the portion of cells that entered the early apoptosis state | necrosis [13]: no significant necrosis | formation of phospho-Rb (p-Rb) [14]: inhibited dose-dependently | CDK2 protein level [15]: dose-dependent inhibition | CDK4 protein level [16]: dose-dependent inhibition | CDK6 protein level [17]: dose-dependent inhibition | cyclin D1 protein level [18]: dose-dependent inhibition | CDK1 protein level [19]: no dose-dependent inhibition | CDK7 protein level [20]: no dose-dependent inhibition | CDK8 protein level [21]: no dose-dependent inhibition | PARP cleavage [22]: dose-dependent PARP cleavage | BAX level [23]: dose-dependent upregulation of BAX | caspase 8 cleavage [24]: cleavage of caspase 8

GI50 [2, 32]: 1.1 to 4.03 µM | GI50 [2, 33]: 1.8 µM | GI50 [4, 34]: 1.04 to 4.39 µM | GI50 [4, 35]: 1.88 µM | GI50 [5, 36]: 0.97 to 1.62 µM | GI50 [5, 37]: 1.35 µM | GI50 [6, 38]: 0.92 to 7.58 µM | GI50 [6, 39]: 2.67 µM | GI50 ([7]; read-out: GI50 range, melanoma): 0.88 to 1.9 µM | GI50 [7, 40]: 1.33 µM | GI50 [26]: 1.43 µM | GI50 relative to cut-off, HCT15 [27]: outside the applied cut-off window | GI50 relative to cut-off, UO31 [28]: more than the applied cut-off value | GI50 relative to cut-off, ACHN [29]: more than the applied cut-off value
Structure (SMILES): CCCCCCCCCCCCCCCCCCOc1ccccc1CC(=O)OCC[N+](CC)(CC)CC.[I-] [Compound 8]
number of cell lines out of 58 inhibited by more than 50% [3]: 49 | number of cell lines out of 58 inhibited by more than 100% [3]: 10 | average fold increase compared to the potency of edelfosine, leukemia [25]: 13 fold | fold increase compared to the potency of edelfosine, CNS cancer ([5]; from average GI50): more than 15 fold | average fold increase compared to the potency of edelfosine, melanoma ([7]; from average GI50): 29 fold | fold increase compared to the potency of edelfosine, breast cancer ([26]; from average GI50): ~47 fold

GI50 [2, 32]: 1.32 to 5.78 µM | GI50 [2, 33]: 2.35 µM | GI50 [4, 35]: 2.16 µM | GI50 [5, 36]: 1.39 to 2.93 µM | GI50 [5, 37]: 1.92 µM | GI50 [6, 38]: 1.54 to 18.2 µM | GI50 [6, 39]: 6.28 µM | GI50 ([7]; read-out: GI50 range, melanoma): 1.7 to 2.79 µM | GI50 [7, 40]: 2.07 µM | GI50 relative to cut-off, HCT15 [27]: outside the applied cut-off window | GI50 relative to cut-off, UO31 [28]: more than the applied cut-off value | GI50 relative to cut-off, ACHN [29]: more than the applied cut-off value
Structure (SMILES): CCCCCCCCCCCCCCCCCCOc1ccccc1CC(=O)OCC[N+]1(C)CCCCC1.[I-] [Compound 10]
number of cell lines out of 58 inhibited by more than 50% [3]: 31 | number of cell lines out of 58 inhibited by more than 100% [3]: 6

— paper PMC11931566 (RSC Medicinal Chemistry, 2025)
